Experimental data: ChEMBL document CHEMBL1157729, “Structure-activity relationship and mechanism of action studies of manzamine analogues for the control of neuroinflammation and cerebral infections” (J Med Chem, 2010)
pIC50: −log10 of the molar value. Values after ≈ are worked out from the molar mass of the structure shown. Active and inactive are the calls of the source. No cut-off for these calls is given here.

Experiments:
Plasmodium berghei [1] = experiment: Antiplasmodial activity against Plasmodium berghei NK65 infected in Swiss Webster mice (Mus musculus) assessed as parasitaemia cure at 10 mg/kg, intraperitoneally administered 1 day after infection measured after 28 days post infection; assay type: functional
Plasmodium berghei [2] = experiment: Antiplasmodial activity against Plasmodium berghei NK65 infected in Swiss Webster mice (Mus musculus) assessed as survivability at 10 mg/kg, intraperitoneally administered 1 day after infection for 3 days measured after 28 days post infection; assay type: functional, organism-based; parameters: dose 10 mg/kg
Plasmodium berghei [3] = experiment: Antiplasmodial activity against Plasmodium berghei NK65 infected in Swiss Webster mice (Mus musculus) at 10 mg/kg, intraperitoneally administered 1 day after infection for 3 days; assay type: functional; conditions: route intraperitoneal
Plasmodium berghei [4] = experiment: Antiplasmodial activity against Plasmodium berghei NK65 infected in Swiss Webster mice (Mus musculus) assessed as suppression of parasitaemia at 10 mg/kg, intraperitoneally administered 1 day after infection for 3 days measured after 7 days post infection relative to control; assay type: functional; conditions: route intraperitoneal
Plasmodium berghei [5] = experiment: Antiplasmodial activity against Plasmodium berghei NK65 infected in Swiss Webster mice (Mus musculus) assessed as suppression of parasitaemia at 10 mg/kg, intraperitoneally administered 1 day after infection for 3 days measured after 5 days post infection relative to control; assay type: functional; conditions: route intraperitoneal
[6] = system: Mycobacterium tuberculosis; experiment: Antimycobacterial activity against Mycobacterium tuberculosis; assay type: functional
Plasmodium berghei [7] = experiment: Toxicity in Plasmodium berghei NK65 infected Swiss Webster mice (Mus musculus) assessed as weight loss at 10 mg/kg, intraperitoneally administered 1 day after infection measured after 28 days post infection; assay type: organism-based; parameters: dose 10 mg/kg, route intraperitoneal; conditions: in vivo, ip, 672 h
[8] = Antineuroinflammatory activity in LPS-stimulated rat neonatal microglia assessed as inhibition of PMA-induced TXB2 production preincubated 15 mins prior to PMA challenge measured after 70 mins; assay type: functional, cell-based
[9] = Selectivity index, ratio of IC50 for african green monkey (Cercopithecus aethiops) Vero cells to IC50 for chloroquine-sensitive Plasmodium falciparum; assay type: toxicity, cell-based
[10] = Antineuroinflammatory activity in LPS-stimulated rat neonatal microglia assessed as drug level causing 50% PMA-induced LDH release preincubated 15 mins prior to PMA challenge measured after 70 mins; assay type: functional
How it was run: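 Neonatal rat microglia (2 × 10^5/well) primed with E. coli LPS 0.3 ng/mL for 17 h at 35.9 °C, washed with HBSS, given compound (0.01–10 μM) or DMSO 15 min, then PMA 1 μM; LDH read spectrophotometrically after 70 min; LDH50 relative to Triton X-100 (0.1%) release; duplicates.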

[11] = Antineuroinflammatory activity in LPS-stimulated rat neonatal microglia assessed as inhibition of PMA-induced superoxide anion production preincubated 15 mins prior to PMA challenge measured after 70 mins; assay type: functional, cell-based
[12] = Selectivity index, ratio of IC50 for african green monkey (Cercopithecus aethiops) Vero cells to IC50 for chloroquine-resistant Plasmodium falciparum W2; assay type: toxicity, cell-based
Tubulin (Sus scrofa) [13] = biological target: T1, Tubulin (Sus scrofa) (UniProt P02554+P02550); experiment: Inhibition of pig brain tubulin polymerization up to 30 mins by turbidimetry
Tubulin (Sus scrofa) [14] = biological target: T1, Tubulin (Sus scrofa); experiment: Inhibition of pig brain tubulin polymerization after 30 to 60 mins in presence of GTP and glutamate by turbidimetry
[15] = system: Mycobacterium tuberculosis; experiment: Antimycobacterial activity against Mycobacterium tuberculosis H37Rv; assay type: functional, organism-based
HeLa [16] = experiment: Cell cycle arrest in human HeLa cells assessed as decrease in G2/M phase accumulation at 5 uM after 24 hrs by FACS analysis; assay type: functional; parameters: scale not given: the % may be the effect or the level left
HeLa [17] = experiment: Cell cycle arrest in human HeLa cells assessed as increase in S phase accumulation at 10 uM after 24 hrs by FACS analysis; assay type: functional
Plasmodium falciparum [18] = experiment: Antiplasmodial activity against chloroquine-sensitive Plasmodium falciparum D6 after 72 hrs by LDH assay; assay type: functional, organism-based; conditions: Plasmodium falciparum, D6, 72 h; read-out: IC50
Vero [19] = experiment: Cytotoxicity against african green monkey Vero cells after 48 hrs by neutral red assay; assay type: cell-based; conditions: chlorocebus sabaeus
How it was run: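 Vero cells seeded at 25,000/well and grown 24 h, then exposed to serially diluted samples for 48 h. Viable cells measured by neutral red assay, with doxorubicin as positive control. IC50 taken from dose-response curves.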

HeLa [20] = experiment: Cell cycle arrest in human HeLa cells assessed as increase in G0/G1 phase accumulation at 5 uM after 24 hrs by FACS analysis; assay type: functional
Cryptococcus neoformans = experiment: Antifungal activity against Cryptococcus neoformans ATCC 90113; assay type: functional, organism-based
How it was run: (§1)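 Broth microdilution per modified CLSI method; samples serially diluted in 20% DMSO/saline, tested in duplicate; inocula set by OD630 of suspensions in incubation broth; growth read at 630 nm before and after incubation; amphotericin B drug control.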

HeLa [21] = experiment: Cell cycle arrest in human HeLa cells assessed as increase in S phase accumulation at 20 uM after 24 hrs by FACS analysis; assay type: functional
HeLa [22] = experiment: Cell cycle arrest in human HeLa cells assessed as increase in G0/G1 phase accumulation at 20 uM after 24 hrs by FACS analysis; assay type: functional
Plasmodium falciparum [23] = experiment: Antiplasmodial activity against chloroquine-resistant Plasmodium falciparum W2 after 72 hrs by LDH assay; assay type: functional, organism-based; conditions: Plasmodium falciparum, W2, 72 h; read-out: IC50
[24] = system: Mycobacterium intracellulare; experiment: Antimycobacterial activity against Mycobacterium intracellular ATCC 23068; assay type: functional, organism-based
How it was run: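 Modified Franzblau method; samples serially diluted in 20% DMSO/saline, tested in duplicate; inoculum set by OD630; fluorescence read at 544ex/590em before and after incubation; ciprofloxacin drug control.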

HeLa [25] = experiment: Cell cycle arrest in human HeLa cells assessed as decrease in G2/M phase accumulation at 10 uM after 24 hrs by FACS analysis; assay type: functional; parameters: scale not given: the % may be the effect or the level left
HeLa [26] = experiment: Cell cycle arrest in human HeLa cells assessed as decrease in G2/M phase accumulation at 20 uM after 24 hrs by FACS analysis; assay type: functional; parameters: scale not given: the % may be the effect or the level left
HeLa [27] = experiment: Cell cycle arrest in human HeLa cells assessed as increase in S phase accumulation at 5 uM after 24 hrs by FACS analysis; assay type: functional
HeLa [28] = experiment: Cell cycle arrest in human HeLa cells assessed as increase in G0/G1 phase accumulation at 3 uM after 24 hrs by FACS analysis; assay type: functional
Candida albicans = experiment: Antifungal activity against Candida albicans ATCC 90028; assay type: functional, organism-based; how it was run: as §1
HeLa [29] = experiment: Cytotoxicity against human HeLa cells after 48 hrs by trypan blue exclusion assay; assay type: functional
HeLa [30] = experiment: Cell cycle arrest in human HeLa cells assessed as increase in S phase accumulation at 3 uM after 24 hrs by FACS analysis; assay type: functional
HeLa [31] = experiment: Cell cycle arrest in human HeLa cells assessed as increase in G0/G1 phase accumulation at 10 uM after 24 hrs by FACS analysis; assay type: functional
HeLa [32] = experiment: Cell cycle arrest in human HeLa cells assessed as decrease in G2/M phase accumulation at 3 uM after 24 hrs by FACS analysis; assay type: functional; parameters: scale not given: the % may be the effect or the level left
[33] = Cytotoxicity against LPS-stimulated rat neonatal microglia assessed as LDH release
How it was run: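 Rat neonatal microglia (2×10^5/well) primed with E. coli LPS (0.3 ng/mL) for 17 h at 35.9 °C. Washed into HBSS, given compound (0.01-10 μM) or DMSO for 15 min, then PMA (1 μM) for 70 min, in duplicate. LDH release read spectrophotometrically. LDH50 is the concentration giving 50% of the LDH release seen with 0.1% Triton X-100.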

Vero [34] = experiment: Cytotoxicity against african green monkey Vero cells up to 4.6 ug/mL after 48 hrs by neutral red assay; assay type: cell-based; conditions: chlorocebus sabaeus
How it was run: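 Vero cells were seeded at 25,000 cells/well and incubated for 24 h, then exposed to serially diluted samples for 48 h. Viable cells were counted by Neutral Red assay, with doxorubicin as positive control. IC50 was taken from dose-response curves.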

T1 sequence (P02550 whole entry, looked up): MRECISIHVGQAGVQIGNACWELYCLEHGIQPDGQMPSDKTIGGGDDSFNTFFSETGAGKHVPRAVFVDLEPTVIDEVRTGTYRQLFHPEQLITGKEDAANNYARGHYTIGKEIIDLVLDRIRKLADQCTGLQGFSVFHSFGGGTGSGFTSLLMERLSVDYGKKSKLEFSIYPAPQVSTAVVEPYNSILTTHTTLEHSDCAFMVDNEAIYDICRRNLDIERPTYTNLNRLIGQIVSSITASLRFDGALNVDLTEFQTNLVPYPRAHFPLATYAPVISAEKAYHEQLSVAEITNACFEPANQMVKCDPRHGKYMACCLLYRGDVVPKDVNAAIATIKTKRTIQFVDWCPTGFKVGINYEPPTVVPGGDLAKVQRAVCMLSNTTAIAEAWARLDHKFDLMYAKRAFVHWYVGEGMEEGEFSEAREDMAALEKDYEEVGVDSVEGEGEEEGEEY
T1 sequence (P02554 whole entry, looked up): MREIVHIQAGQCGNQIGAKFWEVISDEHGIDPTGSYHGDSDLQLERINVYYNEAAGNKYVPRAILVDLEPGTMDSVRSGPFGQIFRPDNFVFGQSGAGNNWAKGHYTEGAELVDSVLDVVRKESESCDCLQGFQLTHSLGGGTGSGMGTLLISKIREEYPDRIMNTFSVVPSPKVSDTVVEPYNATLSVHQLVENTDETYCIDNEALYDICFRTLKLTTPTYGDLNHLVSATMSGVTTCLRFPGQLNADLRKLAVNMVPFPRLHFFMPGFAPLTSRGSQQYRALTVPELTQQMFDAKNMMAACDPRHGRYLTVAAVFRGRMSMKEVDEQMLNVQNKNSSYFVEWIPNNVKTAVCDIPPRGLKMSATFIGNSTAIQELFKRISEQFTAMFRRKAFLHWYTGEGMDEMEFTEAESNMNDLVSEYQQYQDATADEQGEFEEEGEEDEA

Structure (SMILES): Oc1cccc2c1[nH]c1c(C3=C[C@@]4(O)CC/C=C\CCCCN5CC[C@@H]3[C@]3(CC6/C=C\CCCCN6[C@H]34)C5)nccc12 (stereo not given in full)
- Activity (Plasmodium berghei [1]; route intraperitoneal): 80%
- Activity (Plasmodium berghei [2]): Active
- MST (Plasmodium berghei [3]): > 28 days
- Activity (Plasmodium berghei [4]): 100%
- Activity (Plasmodium berghei [5]): 100%
- MIC [6]: 0.91 µg/mL (≈ 1.61 µM)
- Activity (Plasmodium berghei [7]): Toxic
- pIC50 [8]: 6.30
- Ratio IC50 [9]: 180
- Activity [10]: >10 µM
- pIC50 [11]: < 5.00
- selectivity ratio ([12]; Vero cells, read-out: Ratio IC50): 25
- Ratio IC50 ([12]; vero): 140

Structure (SMILES): O[C@]12C=C(c3nccc4c3[nH]c3ccccc34)[C@@H]3CCN(CCCC/C=C\CC1)C[C@@]31C[C@@H]3/C=C\CCCCN3[C@H]12
- inhibition (Plasmodium berghei [1]): inactive
- inhibition (Plasmodium berghei [2]): inactive
- inhibition (Tubulin (Sus scrofa) [13]): inactive
- inhibition (Tubulin (Sus scrofa) [14]): inactive

Structure (SMILES): CC(C)Cn1c2ccccc2c2ccnc(C3=C[C@@]4(O)CC/C=C\CCCCN5CC[C@@H]3[C@]3(C[C@@H]6/C=C\CCCCN6[C@H]34)C5)c21 [9-N-ISOBUTYLMANZAMINE A]
- MIC [15]: 4.6 µg/mL (≈ 7.6 µM)
- Activity (HeLa [16]): 17.8%
- Activity (HeLa [17]): 19.5%
- IC50 (Plasmodium falciparum [18]): 0.039 µg/mL (≈ 0.0645 µM)
- IC50 (Vero [19]): 0.4 µg/mL (≈ 0.661 µM)
- Activity (HeLa [20]): 54.9%
- IC50 (Cryptococcus neoformans): 3 µg/mL (≈ 4.96 µM)
- Activity (HeLa [21]): 19.1%
- Activity (HeLa [22]): 52.3%
- IC50 (Plasmodium falciparum [23]): 0.078 µg/mL (≈ 0.129 µM)
- IC50 [24]: 1 µg/mL (≈ 1.65 µM)
- pIC50 [8]: < 5.00
- Activity (HeLa [25]): 17%
- Activity [10]: >10 µM
- Activity (HeLa [26]): 17.4%
- Activity (HeLa [27]): 16.4%
- pIC50 [11]: 5.24
- Activity (HeLa [28]): 54.2%
- IC50 (Candida albicans): 10 µg/mL (≈ 16.5 µM)
- Activity (HeLa [29]): >30 µg/mL
- Activity (HeLa [30]): 16.6%
- Activity (HeLa [31]): 51.1%
- Activity (HeLa [32]): 19.2%

Structure (SMILES): O[C@]12C=C(C3NCCc4c3[nH]c3ccccc43)[C@@H]3CCN(CCCC/C=C\CC1)C[C@@]31C[C@@H]3/C=C\CCCCN3[C@H]12 (stereo not given in full) [MANZAMINE D]
- Activity [33]: Toxic
- IC50 (Plasmodium falciparum [18]): 0.09 µg/mL (≈ 0.163 µM)
- IC50 (Cryptococcus neoformans): 0.8 µg/mL (≈ 1.45 µM)
- IC50 (Plasmodium falciparum [23]): 0.088 µg/mL (≈ 0.159 µM)
- IC50 [24]: 0.1 µg/mL (≈ 0.181 µM)
- pIC50 [8]: 5.68
- Activity [10]: 1 µM
- pIC50 [11]: 5.61
- IC50 (Candida albicans): 15 µg/mL (≈ 27.1 µM)
- Activity (Vero [34]): Non-toxic
